Test results taken from ChEMBL document CHEMBL4334464, “From Phenylthiazoles to Phenylpyrazoles: Broadening the Antibacterial Spectrum toward Carbapenem-Resistant Bacteria” (J Med Chem, 2019).
≈ marks a conversion by molar mass, not a printed value. Calls of active or inactive are those of the source. The rule behind the calls is not given here.

What was measured:
Assay type in all cases: functional
Staphylococcus aureus [1] = assay: Antibacterial activity against methicillin-resistant Staphylococcus aureus NRS384-USA300 clinical isolates after 18 to 20 hrs in aerobic condition by CLSI protocol based broth microdilution assay
Escherichia coli [2] = assay: Antimicrobial activity against Escherichia coli JW55031 harboring deltatolC mutant after 18 to 20 hrs in aerobic condition by CLSI protocol based broth microdilution assay
Staphylococcus aureus [3] = assay: Antibacterial activity against Methicillin-sensitive Staphylococcus aureus ATCC 6538 clinical isolates after 18 to 20 hrs in aerobic condition by CLSI protocol based broth microdilution assay
Staphylococcus aureus [4] = assay: Antibacterial activity against Methicillin-sensitive Staphylococcus aureus NRS107 clinical isolates after 18 to 20 hrs in aerobic condition by CLSI protocol based broth microdilution assay
Staphylococcus aureus [5] = assay: Antibacterial activity against linezolid-resistant/Methicillin-resistant Staphylococcus aureus NRS119 clinical isolates after 18 to 20 hrs in aerobic condition by CLSI protocol based broth microdilution assay
Staphylococcus aureus [6] = assay: Antibacterial activity against Methicillin-resistant Staphylococcus aureus NRS123-USA400 clinical isolates after 18 to 20 hrs in aerobic condition by CLSI protocol based broth microdilution assay
Staphylococcus aureus [7] = assay: Antibacterial activity against vancomycin-resistant Staphylococcus aureus isolate 10 after 18 to 20 hrs in aerobic condition by CLSI-based broth microdilution assay
Staphylococcus aureus [8] = assay: Antibacterial activity against vancomycin-resistant Staphylococcus aureus isolate 12 after 18 to 20 hrs in aerobic condition by CLSI-based broth microdilution assay
[9] = test system: Staphylococcus epidermidis; assay: Antibacterial activity against Staphylococcus epidermidis NRS101 after 18 to 20 hrs in aerobic condition by CLSI-based broth microdilution assay
Enterococcus faecium = assay: Antibacterial activity against vancomycin-resistant Enterococcus faecium ATCC 700221 clinical isolates after 18 to 20 hrs in aerobic condition by CLSI-based broth microdilution assay
Listeria monocytogenes = assay: Antibacterial activity against Listeria monocytogenes ATCC 19111 after 18 to 20 hrs in aerobic condition by CLSI-based broth microdilution assay
Staphylococcus aureus [10] = assay: Antibiofilm activity against methicillin-resistant Staphylococcus aureus NRS384-USA300 clinical isolates assessed as inhibition of biofilm formation at 0.5 times MIC incubated for 24 hrs by crystal violet staining based spectrophotometric method relative to control
Salmonella enteritidis = assay: Antibacterial activity against Salmonella enteritidis ATCC 14028 infected in mouse J774 cells assessed as reduction in intracellular bacterial cells at 2 times MIC incubated for 24 hrs followed by re-plating on TSA plate and measured after 18 to 22 hrs relative to control; conditions: Salmonella enterica subsp. enterica serovar Enteritidis
Procedure, shortened: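 J774 murine macrophages infected with Salmonella enteritidis ATCC 14028, then treated at 2×MIC for 24 h, in triplicate. Read-out is the percent reduction in intracellular colony forming units versus the untreated control.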

Escherichia coli [11] = assay: Antibacterial activity against carbapenem-resistant Escherichia coli BAA-2452 clinical isolates after 18 to 20 hrs in aerobic condition by CLSI-based broth microdilution assay
Escherichia coli [12] = assay: Antibacterial activity against carbapenem-resistant Escherichia coli BAA-2469 clinical isolates after 18 to 20 hrs in aerobic condition by CLSI-based broth microdilution assay
Klebsiella pneumoniae [13] = assay: Antibacterial activity against carbapenem-resistant Klebsiella pneumoniae ATCC BAA-1705 clinical isolates after 18 to 20 hrs in aerobic condition by CLSI-based broth microdilution assay
Klebsiella pneumoniae [14] = assay: Antibacterial activity against carbapenem-resistant Klebsiella pneumoniae ATCC BAA-2146 clinical isolates after 18 to 20 hrs in aerobic condition by CLSI-based broth microdilution assay
Acinetobacter baumannii [15] = assay: Antibacterial activity against carbapenem-resistant Acinetobacter baumannii ATCC BAA 1605 clinical isolates after 18 to 20 hrs in aerobic condition by CLSI-based broth microdilution assay
Pseudomonas aeruginosa [16] = assay: Antibacterial activity against carbapenem-resistant Pseudomonas aeruginosa ATCC 1744 clinical isolates after 18 to 20 hrs in aerobic condition by CLSI-based broth microdilution assay
Acinetobacter baumannii [17] = assay: Antibacterial activity against Acinetobacter baumannii ATCC 19606 clinical isolates after 18 to 20 hrs in aerobic condition by CLSI-based broth microdilution assay; conditions: ATCC 19606 = CIP 70.34 = JCM 6841
Escherichia coli [18] = assay: Antibacterial activity against Escherichia coli BW25113 clinical isolates after 18 to 20 hrs in aerobic condition by CLSI-based broth microdilution assay
Klebsiella pneumoniae [19] = assay: Antibacterial activity against Klebsiella pneumoniae BAA-1706 clinical isolates after 18 to 20 hrs in aerobic condition by CLSI-based broth microdilution assay
Pseudomonas aeruginosa [20] = assay: Antibacterial activity against Pseudomonas aeruginosa ATCC 15442 clinical isolates after 18 to 20 hrs in aerobic condition by CLSI-based broth microdilution assay

## CCCCCCC#Cc1ccc(-n2ncc(/C(C)=N/NC(=N)N)c2C)cc1
Staphylococcus aureus [1]
  MIC: 2 µg/mL (≈ 5.49 µM)
Escherichia coli [2]
  MIC: 8 µg/mL (≈ 21.9 µM)

## CCN(CC)CC#Cc1ccc(-n2ncc(/C(C)=N/NC3=NCCN3)c2C)cc1
Staphylococcus aureus [1]
  MIC: > 128 µg/mL
Escherichia coli [2]
  MIC: > 128 µg/mL

## CC(=O)NC[C@H]1CN(c2ccc(N3CCOCC3)c(F)c2)C(=O)O1 [LINEZOLID]
Staphylococcus aureus [1]
  MIC: 1 µg/mL (≈ 2.96 µM)
Staphylococcus aureus [3]
  MIC: 1 µg/mL (≈ 2.96 µM)
Staphylococcus aureus [4]
  MIC: 1 µg/mL (≈ 2.96 µM)
Staphylococcus aureus [5]
  MIC: 32 µg/mL (≈ 94.9 µM)
Staphylococcus aureus [6]
  MIC: 1 µg/mL (≈ 2.96 µM)
Staphylococcus aureus [7]
  MIC: 1 µg/mL (≈ 2.96 µM)
Staphylococcus aureus [8]
  MIC: 1 µg/mL (≈ 2.96 µM)
[9]
  MIC: ≤ 0.5 µg/mL
Enterococcus faecium
  MIC: 1 µg/mL (≈ 2.96 µM)
Listeria monocytogenes
  MIC: 1 µg/mL (≈ 2.96 µM)

## C/C(=N\NC1=NCCN1)c1cnn(-c2ccc(C#CC(C)(C)C)cc2)c1C
Staphylococcus aureus [1]
  MIC: 16 µg/mL (≈ 44.1 µM)
Escherichia coli [2]
  MIC: 16 µg/mL (≈ 44.1 µM)
Staphylococcus aureus [10]
  inhibition (INH): 62%

## C/C(=N\NC1=NCCN1)c1cnn(-c2ccc(C#Cc3ccccc3)cc2)c1C
Staphylococcus aureus [1]
  MIC: 4 µg/mL (≈ 10.5 µM)
Escherichia coli [2]
  MIC: 4 µg/mL (≈ 10.5 µM)

## CCCC#Cc1ccc(-n2ncc(/C(C)=N/NC3=NCCN3)c2C)cc1
Staphylococcus aureus [1]
  MIC: 8 µg/mL (≈ 23 µM)
Escherichia coli [2]
  MIC: 16 µg/mL (≈ 45.9 µM)

## C/C(=N\NC(=N)N)c1cnn(-c2ccc(C#CC(C)(C)C)cc2)c1C
Staphylococcus aureus [1]
  MIC: 8 µg/mL (≈ 23.8 µM)
Escherichia coli [2]
  MIC: 8 µg/mL (≈ 23.8 µM)

## NC[C@H]1O[C@H](O[C@H]2[C@H](O)[C@@H](O[C@H]3O[C@H](CO)[C@@H](O)[C@H](N)[C@H]3O)[C@H](N)C[C@@H]2N)[C@H](O)[C@@H](O)[C@@H]1O
Salmonella enteritidis
  Activity: inactive

## COLISTIN
Escherichia coli [11]
  MIC: 0.06 µg/mL
Escherichia coli [12]
  MIC: 0.06 µg/mL
Klebsiella pneumoniae [13]
  MIC: 0.125 µg/mL
Klebsiella pneumoniae [14]
  MIC: 0.25 µg/mL
Acinetobacter baumannii [15]
  MIC: 0.25 µg/mL
Pseudomonas aeruginosa [16]
  MIC: 1 µg/mL

## C/C(=N\NC1=NCCN1)c1cnn(-c2ccc(C#CC3CCCCC3)cc2)c1C
Staphylococcus aureus [1]
  MIC: 4 µg/mL (≈ 10.3 µM)
Escherichia coli [2]
  MIC: 4 µg/mL (≈ 10.3 µM)

## CN(C)c1cc(NC(=O)CNC(C)(C)C)c(O)c2c1C[C@H]1C[C@H]3[C@H](N(C)C)C(O)=C(C(N)=O)C(=O)[C@@]3(O)C(O)=C1C2=O [TIGECYCLINE]
Escherichia coli [11]
  MIC: 0.25 µg/mL (≈ 0.427 µM)
Escherichia coli [12]
  MIC: 0.5 µg/mL (≈ 0.854 µM)
Klebsiella pneumoniae [13]
  MIC: 1 µg/mL (≈ 1.71 µM)
Klebsiella pneumoniae [14]
  MIC: 4 µg/mL (≈ 6.83 µM)
Acinetobacter baumannii [15]
  MIC: 1 µg/mL (≈ 1.71 µM)
Pseudomonas aeruginosa [16]
  MIC: 8 µg/mL (≈ 13.7 µM)

## CCCCCCC#Cc1ccc(-n2ncc(/C(C)=N/NC3=NCCN3)c2C)cc1
Staphylococcus aureus [1]
  MIC: 4 µg/mL (≈ 10.2 µM)
Escherichia coli [2]
  MIC: 8 µg/mL (≈ 20.5 µM)

## C/C(=N\NC(=N)N)c1cnn(-c2ccc(C#CC(C)(C)O)cc2)c1C
Staphylococcus aureus [1]
  MIC: 128 µg/mL (≈ 378 µM)
Escherichia coli [2]
  MIC: 128 µg/mL (≈ 378 µM)

## C/C(=N/NC(=N)N)c1sc(-c2ccc(C#Cc3ccccc3)cc2)nc1C
Escherichia coli [2]
  Activity: inactive
Acinetobacter baumannii [17]
  Activity: inactive
Escherichia coli [18]
  Activity: inactive
Klebsiella pneumoniae [19]
  Activity: inactive
Pseudomonas aeruginosa [20]
  Activity: inactive
